# Test: Inhibition of Porphyromonas gingivalis gamma-carbonic anhydrase expressed in Escherichia coli preincubated for 15 mins by stopped flow CO2 hydration assay
# In short: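 CO2 hydration followed by stopped-flow with phenol red (0.2 mM) read at 557 nm. Buffer was 20 mM Hepes pH 7.4 with 20 mM NaBF4 for ionic strength, and CO2 was 1.7–17 mM. Initial rates came from ≥6 traces of the first 5–10% of reaction over 10–100 s, with uncatalyzed rate subtracted. Inhibitor was diluted in water from 10 mM stock and preincubated with enzyme 15 min at rt. KI came from nonlinear least squares plus Cheng–Prusoff, mean of ≥3 determinations.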
row,SMILES,Ki [nM]
1,CC(=O)NC(CCCCNC(=O)OC(C)(C)C)C(=O)Nc1cccc(S(N)(=O)=O)c1 (stereo not given),54.2
2,CC(C)(C)OC(=O)NCCCC(=O)NCc1ccc(S(N)(=O)=O)cc1,490
3,CC(C)(C)OC(=O)NCCCC(=O)NCCc1ccc(S(N)(=O)=O)cc1,233
4,NCCCC(=O)NCc1ccc(S(N)(=O)=O)cc1,42.7
5,NCCCC(=O)NCCc1ccc(S(N)(=O)=O)cc1,65.9
6,CC(C)(C)OC(=O)/N=C(\NCCCC(=O)NCc1ccc(S(N)(=O)=O)cc1)NC(=O)OC(C)(C)C,74
7,CC(C)(C)OC(=O)/N=C(\NCCCC(=O)NCCc1ccc(S(N)(=O)=O)cc1)NC(=O)OC(C)(C)C,90.6
8,N=C(N)NCCCC(=O)NCc1ccc(S(N)(=O)=O)cc1,887
9,N=C(N)NCCCC(=O)NCCc1ccc(S(N)(=O)=O)cc1,40.1
10,CC(=O)NC(CCCCNC(=O)OC(C)(C)C)C(=O)NCc1ccc(S(N)(=O)=O)cc1 (stereo not given),89
11,CC(=O)NC(CCCCNC(=O)OC(C)(C)C)C(=O)NCCc1ccc(S(N)(=O)=O)cc1 (stereo not given),312
12,CC(=O)NC(CCCCN)C(=O)NCc1ccc(S(N)(=O)=O)cc1 (stereo not given),74.1
13,CC(=O)NC(CCCCN)C(=O)NCCc1ccc(S(N)(=O)=O)cc1 (stereo not given),70.5
14,CC(=O)NC(CCCCN/C(=N/C(=O)OC(C)(C)C)NC(=O)OC(C)(C)C)C(=O)NCc1ccc(S(N)(=O)=O)cc1 (stereo not given),77.6
15,CC(=O)NC(CCCCN/C(=N/C(=O)OC(C)(C)C)NC(=O)OC(C)(C)C)C(=O)NCCc1ccc(S(N)(=O)=O)cc1 (stereo not given),60.8
16,CC(=O)NC(CCCCNC(=N)N)C(=O)NCc1ccc(S(N)(=O)=O)cc1 (stereo not given),80.7
17,CC(=O)NC(CCCCNC(=N)N)C(=O)NCCc1ccc(S(N)(=O)=O)cc1 (stereo not given),370
18,CC(C)(C)OC(=O)NCCCC(=O)Nc1cccc(S(N)(=O)=O)c1,1240
19,CC(C)(C)OC(=O)NCCCC(=O)Nc1ccc(S(N)(=O)=O)cc1,56
20,COC(=O)C(CCCCNC(=O)OCc1ccccc1)NC(=O)c1ccc(S(N)(=O)=O)cc1 (stereo not given),85.4

# Reference: ChEMBL document CHEMBL3352191, “Synthesis of sulfonamides with effective inhibitory action against Porphyromonas gingivalis γ-carbonic anhydrase” (Bioorg Med Chem Lett, 2014)
